The structures appear in SMILES notation. Calls of active or inactive are those of the source. No cut-off for these calls is given here.

Eleven compounds from ChEMBL document CHEMBL4330143, “Maximizing ER-α Degradation Maximizes Activity in a Tamoxifen-Resistant Breast Cancer Model: Identification of GDC-0927” (ACS Med Chem Lett, 2019) can be followed below.

Data set [1] deals with T1, Estrogen receptor (Homo sapiens, UniProt P03372).
T1 sequence (P03372 whole entry): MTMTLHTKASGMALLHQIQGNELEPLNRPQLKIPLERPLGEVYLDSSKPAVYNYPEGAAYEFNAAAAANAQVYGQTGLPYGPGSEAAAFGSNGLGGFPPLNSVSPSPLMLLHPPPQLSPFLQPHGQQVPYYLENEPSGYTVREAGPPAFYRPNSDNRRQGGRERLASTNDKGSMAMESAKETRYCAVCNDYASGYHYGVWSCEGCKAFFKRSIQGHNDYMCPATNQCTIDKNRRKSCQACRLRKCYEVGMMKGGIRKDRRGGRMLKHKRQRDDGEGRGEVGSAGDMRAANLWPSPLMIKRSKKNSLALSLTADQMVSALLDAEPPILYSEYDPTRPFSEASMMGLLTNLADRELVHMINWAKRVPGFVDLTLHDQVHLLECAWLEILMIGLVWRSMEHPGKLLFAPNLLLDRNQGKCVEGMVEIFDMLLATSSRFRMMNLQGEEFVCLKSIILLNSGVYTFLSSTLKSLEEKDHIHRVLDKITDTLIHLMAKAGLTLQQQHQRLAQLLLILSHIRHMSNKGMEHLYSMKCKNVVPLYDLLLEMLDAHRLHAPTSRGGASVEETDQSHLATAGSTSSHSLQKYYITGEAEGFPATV
The experiment in a line: Induction of ERalpha degradation in human MCF7 cells assessed as decrease in ERalpha protein level after 4 hrs by InCell Western assay. Type of data set: cell-based.

Data set [2] concerns MCF7. The experiment in a line: Antiproliferative activity against human MCF7 cells after 5 days by CellTiter-Glo assay. The note with it: MCF7, 120 h.
Data set [3] relates to Rattus norvegicus. Description: In vivo agonist activity at ERalpha in CD-IGS rat assessed as increase in uterine weight at 60 mg/kg, po for 3 consecutive days measured at 24 hrs post last dose. Type of data set: functional, organism-based.
Data set [4] is described as follows: AUC in mouse at 10 mg/kg, po. Type of data set: ADME, organism-based. As to conditions: in vivo.
Data set [5] is described as follows: Cmax in nude mouse xenografted with tamoxifen-resistant human MCF7 cells at 100 mg/kg, po daily for 28 days measured on day 28 post last dose. Format: ADME, organism-based. Also noted: dose 100 mg/kg, route oral. As to conditions: in vivo. The essentials:
(§1)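 Tamoxifen-resistant MCF-7 xenograft mice carrying subcutaneous 0.72 mg estradiol pellets. Plasma pharmacokinetics sampled on day 28 of the study, at take-down.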

Data set [6] is described as follows: AUC (0 to 24 hrs) in nude mouse xenografted with tamoxifen-resistant human MCF7 cells at 100 mg/kg, po daily for 28 days measured on day 28 post last dose. As to conditions: in vivo. Format: ADME, organism-based. Also noted: time < 24 hr, dose 100 mg/kg, route oral. The procedure, abridged:
as §1

Data set [7] in a line: Unbound Cmax in nude mouse xenografted with tamoxifen-resistant human MCF7 cells at 100 mg/kg, po daily for 28 days measured on day 28 post last dose. Format: ADME, organism-based. As to conditions: in vivo, 672 h. The essentials:
as §1

Data set [8] can be described thus: Unbound AUC (0 to 24 hrs) in nude mouse xenografted with tamoxifen-resistant human MCF7 cells at 100 mg/kg, po daily for 28 days measured on day 28 post last dose. Format: ADME, organism-based. As to conditions: in vivo. The procedure, abridged:
as §1

Data set [9] is described as follows: Clearance in rat at 10 mg/kg, po daily for 3 days measured on day 3 post last dose. Type of data set: ADME, organism-based. The note with it: in vivo.
Data set [10] in a line: Oral bioavailability in rat at 10 mg/kg daily for 3 days measured on day 3 post last dose. Type of data set: ADME, organism-based. The note with it: in vivo.
For data set [11], the system named is MCF7. The experiment in a line: Antitumor activity against tamoxifen-resistant human MCF7 cells xenografted in nude mouse at 100 mg/kg, po daily for 28 days. Format: functional, organism-based. The procedure, abridged: (§2)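 Tamoxifen-resistant MCF-7 tumours grown subcutaneously in mice, with estradiol supplied from subcutaneous 0.72 mg estradiol pellets.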

The test system of data set [12] is Mus musculus. The experiment in a line: In vivo induction of ERalpha degradation in tumor of nude mouse xenografted with tamoxifen-resistant human MCF7 cells at 100 mg/kg, po daily for 28 days measured on day 28 post last dose. Format: functional, organism-based. The procedure, abridged: as §2
Data set [13] can be described thus: Unbound fraction in mouse plasma. Format: ADME, cell-free.
The subject of data set [14] is Rattus norvegicus. The experiment in a line: In vivo inverse agonist activity at ERalpha in CD-IGS rat assessed as decrease in uterine weight at 10 mg/kg, po for 3 consecutive days measured at 24 hrs post last dose. Format: functional, organism-based. The essentials: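 Rat uterine wet weight assay run in agonist mode, with no ethynyl estradiol added. Oral dosing at 10 mg/kg for 3 days. Uterine weights compared with those of vehicle-treated animals.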

Data set [15] can be described thus: AUC in rat at 10 mg/kg, po daily for 3 days measured on day 3 post last dose. Type of data set: ADME, organism-based. As to conditions: in vivo.

In the case of `CC1=C(c2cccc(O)c2)C(c2ccc(OCCN3CC[C@@H](C#N)C3)cc2)Oc2ccc(O)cc21` (some centres undefined), the figures for the half-inhibitory concentration (IC50) in [1] and in data set [2] were 800 pM and 3600 pM, respectively.

Take `CC1=C(c2cccc(O)c2)C(c2ccc(OCCN3CCC[C@H]3CF)cc2)Oc2ccc(O)cc21` (some centres undefined): the IC50 in [1] worked out at 200 pM; in data set [2] it was 1400 pM.

Take `CC/C(=C(\c1ccccc1)c1ccc(OCCN(C)C)cc1)c1ccccc1`: the result in [3] was Active.

With `COC[C@@H]1CCN(CCOc2ccc(C3Oc4ccc(O)cc4C(C)=C3c3cccc(O)c3)cc2)C1` (some centres undefined), the results for the IC50 in data set [1] and in data set [2] were 300 pM and 400 pM, respectively.

Turning to `CC1=C(c2cccc(O)c2)C(c2ccc(OCCN3CC[C@@H](CF)C3)cc2)Oc2ccc(O)cc21` (some centres undefined), the half-maximal inhibitory concentration (IC50) in data set [1] was 100 pM; in data set [2], 200 pM. In addition, the area under the curve (AUC) in [4] is 40 ng·h/mL.

In data set [2], `CC1=C(c2ccc(F)cc2)[C@H](c2ccc(OCCN3CC(CF)C3)cc2)Oc2ccc(O)cc21` returned an IC50 of 200 pM. The same compound showed a Cmax in [5] of 2300 ng/mL. This compound yielded an AUC at 24 h in data set [6] of 21000 ng·h/mL. This compound also returned a fCmax in [7] of 0.009 µg/mL. Besides, in data set [8], the fAUC was 80 ng·h/mL. Further, in data set [9], the CL/F was found to be 36 mL/min/kg. For the same compound, the bioavailability in data set [10] worked out at 42%. In addition, the outcome in data set [11], in [12] and in [14] was Active. For the same compound, the Fu in data set [13] came to 0.4%. This compound also showed an AUC at 72 h in [15] of 1900 ng·h/mL.

Consider `CC1=C(c2cccc(O)c2)C(c2ccc(OCCN3CC(CF)C3)cc2)Oc2ccc(O)cc21` (centres undefined), for which the IC50 in data set [2] was determined as 200 pM. This compound also returned an AUC in data set [4] of 160 ng·h/mL.

In [5], `CC1=C(c2cccc(O)c2)[C@H](c2ccc(OC[C@H](C)N3CC[C@@H](C)C3)cc2)Oc2ccc(O)cc21` had a Cmax of 1300 ng/mL. Besides, the AUC at 24 h in data set [6] stood at 12000 ng·h/mL. Also, the fCmax in [7] came out at 0.021 µg/mL. Further, the fAUC in [8] worked out at 190 ng·h/mL. This compound also came in with a CL/F in data set [9] of over 60 mL/min/kg. In data set [10], the bioavailability was under 15%. Also, the outcome in data set [11] was inactive. In data set [12], the result was Active. In addition, in [13], the Fu amounted to 1.6%.

Turning to `CC1=C(c2cccc(O)c2)C(c2ccc(OC[C@H](C)N3CC(CF)C3)cc2)Oc2ccc(O)cc21` (some centres undefined), the values for the IC50 in [1] and in [2] were 200 pM and 300 pM, respectively.

In the case of `CC1=C(c2ccc(C#N)cc2)C(c2ccc(OCCN3CC(CF)C3)cc2)Oc2ccc(O)cc21` (centres undefined), the IC50 was 200 pM in data set [1] and 300 pM in [2].

Take `CC1=C(c2cccc(O)c2)C(c2ccc(OCCN3CC[C@@H](C(F)F)C3)cc2)Oc2ccc(O)cc21` (some centres undefined): the figures for the IC50 in data set [1] and in [2] were 200 pM and 400 pM, respectively.
